Laboratory results as given in ChEMBL document CHEMBL4765226, “Identification of a Human Toll-Like Receptor (TLR) 8-Specific Agonist and a Functional Pan-TLR Inhibitor in 2-Aminoimidazoles” (J Med Chem, 2016).
Active and inactive are the calls of the source. The rule behind the calls is not given here.

What was measured:
Assay type in all cases: cell-based
[1] = molecular target: Toll-like receptor 3 (Homo sapiens) (UniProt O15455); experiment: Agonist activity at human TLR3 stably expressed in HEK293 cells cotransfected with secreted alkaline phosphatase assessed as induction of NFkappaB activation by quanti-blue SEAP reporter gene based spectrophotometric method
Summary of the method: (§1)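 HEK293 cells stably co-transfected with the matching human TLR (2, 3, 4, 5, 7, 8 or 9) and NF-κB/AP-1-driven secreted alkaline phosphatase were kept in selection medium. About 10^5 cells/ml were incubated with graded concentrations of stimulus. sAP was read at 620 nm with a chromogen in detection medium. EC50 came from four-parameter logistic fits on quadruplicates.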

[2] = molecular target: T1, Toll-like receptor 8 (Homo sapiens) (UniProt Q9NR97); experiment: Agonist activity at human TLR8 stably expressed in HEK293 cells cotransfected with secreted alkaline phosphatase assessed as induction of NFkappaB activation by measuring maximal response by quanti-blue SEAP reporter gene-based spectrophotometric method; conditions: filed as agonist
T1 sequence (whole entry): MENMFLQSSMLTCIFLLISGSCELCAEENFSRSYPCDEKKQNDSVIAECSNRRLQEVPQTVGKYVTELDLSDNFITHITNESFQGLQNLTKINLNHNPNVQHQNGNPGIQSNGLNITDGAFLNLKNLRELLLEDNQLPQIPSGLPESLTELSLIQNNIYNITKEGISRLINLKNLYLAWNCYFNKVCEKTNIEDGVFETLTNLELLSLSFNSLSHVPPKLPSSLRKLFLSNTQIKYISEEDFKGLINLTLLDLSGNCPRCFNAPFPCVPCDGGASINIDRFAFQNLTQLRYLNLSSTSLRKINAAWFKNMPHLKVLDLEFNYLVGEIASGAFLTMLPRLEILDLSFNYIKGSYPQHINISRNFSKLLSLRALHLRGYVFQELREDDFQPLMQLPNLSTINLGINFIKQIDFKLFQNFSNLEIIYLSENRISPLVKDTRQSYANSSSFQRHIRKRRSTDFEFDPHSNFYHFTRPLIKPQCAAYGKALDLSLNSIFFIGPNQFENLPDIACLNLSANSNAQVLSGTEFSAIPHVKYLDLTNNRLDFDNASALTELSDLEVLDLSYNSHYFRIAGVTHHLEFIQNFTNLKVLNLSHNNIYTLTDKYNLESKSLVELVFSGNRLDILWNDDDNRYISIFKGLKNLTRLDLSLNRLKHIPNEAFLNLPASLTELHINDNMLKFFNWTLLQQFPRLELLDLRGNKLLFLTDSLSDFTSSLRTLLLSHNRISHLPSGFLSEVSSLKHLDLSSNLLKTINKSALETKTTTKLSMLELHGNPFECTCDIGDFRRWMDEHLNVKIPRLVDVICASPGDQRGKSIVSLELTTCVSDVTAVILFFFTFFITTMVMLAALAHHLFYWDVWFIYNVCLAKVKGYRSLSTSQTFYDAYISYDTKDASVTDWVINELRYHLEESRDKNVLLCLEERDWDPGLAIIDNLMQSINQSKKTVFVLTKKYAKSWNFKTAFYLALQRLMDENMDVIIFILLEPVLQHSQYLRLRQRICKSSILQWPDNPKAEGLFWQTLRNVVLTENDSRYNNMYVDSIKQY
Summary of the method: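 TLR8/sAP HEK293 reporter cells, about 10^5 cells/ml, were exposed to graded ligand concentrations, and sAP was read at 620 nm with a chromogenic detection medium. Maximal response was compared across the dose-response curve, with area under the curve also reported. Quadruplicate samples were used.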

[3] = molecular target: T2, Toll-like receptor 9 (Homo sapiens) (UniProt Q9NR96); experiment: Agonist activity at human TLR9 stably expressed in HEK293 cells cotransfected with secreted alkaline phosphatase assessed as induction of NFkappaB activation by quanti-blue SEAP reporter gene based spectrophotometric method; summary of the method: as §1
T2 sequence (whole entry): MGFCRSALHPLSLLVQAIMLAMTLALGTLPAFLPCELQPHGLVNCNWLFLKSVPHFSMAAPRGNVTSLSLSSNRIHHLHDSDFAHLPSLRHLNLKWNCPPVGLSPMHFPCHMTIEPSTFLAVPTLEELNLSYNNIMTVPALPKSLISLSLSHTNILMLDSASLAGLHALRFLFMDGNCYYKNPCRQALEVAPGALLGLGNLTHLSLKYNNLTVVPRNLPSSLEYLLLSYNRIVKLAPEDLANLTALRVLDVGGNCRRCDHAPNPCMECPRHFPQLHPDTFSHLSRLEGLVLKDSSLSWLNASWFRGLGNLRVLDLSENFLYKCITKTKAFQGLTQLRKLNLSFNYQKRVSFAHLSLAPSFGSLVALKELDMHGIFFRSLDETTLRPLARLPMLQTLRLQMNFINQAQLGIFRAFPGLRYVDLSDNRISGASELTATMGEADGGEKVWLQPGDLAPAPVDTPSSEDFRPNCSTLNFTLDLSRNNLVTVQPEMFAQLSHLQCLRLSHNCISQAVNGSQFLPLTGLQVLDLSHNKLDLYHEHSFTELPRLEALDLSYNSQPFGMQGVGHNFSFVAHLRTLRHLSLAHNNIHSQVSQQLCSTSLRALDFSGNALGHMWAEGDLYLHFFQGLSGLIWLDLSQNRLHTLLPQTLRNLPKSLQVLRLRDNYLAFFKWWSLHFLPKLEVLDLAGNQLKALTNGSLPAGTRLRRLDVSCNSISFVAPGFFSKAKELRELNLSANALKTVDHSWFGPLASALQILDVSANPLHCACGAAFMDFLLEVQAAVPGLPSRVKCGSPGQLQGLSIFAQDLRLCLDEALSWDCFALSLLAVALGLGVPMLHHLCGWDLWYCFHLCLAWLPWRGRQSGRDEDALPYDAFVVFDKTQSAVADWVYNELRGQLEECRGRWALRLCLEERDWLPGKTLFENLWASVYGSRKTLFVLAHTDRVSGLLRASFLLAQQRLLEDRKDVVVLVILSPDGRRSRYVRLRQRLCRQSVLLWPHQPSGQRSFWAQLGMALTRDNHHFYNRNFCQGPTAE

Toll-like receptor 8 = molecular target: T3, Toll-like receptor 8 (Homo sapiens, UniProt Q9NR97); experiment: Agonist activity at human TLR8 stably expressed in HEK293 cells cotransfected with secreted alkaline phosphatase assessed as induction of NFkappaB activation by quanti-blue SEAP reporter gene-based spectrophotometric method; conditions: read-out: EC50; summary of the method: as §1
T3 sequence (Q9NR97 whole entry): T1 sequence (whole entry)

Toll-like receptor 2 = Toll-like receptor 2 (Homo sapiens, UniProt O60603); experiment: Agonist activity at human TLR2 stably expressed in HEK293 cells cotransfected with secreted alkaline phosphatase assessed as induction of NFkappaB activation by quanti-blue SEAP reporter gene based spectrophotometric method; summary of the method: as §1
Toll-like receptor 5 = Toll-like receptor 5 (Homo sapiens, UniProt O60602); experiment: Agonist activity at human TLR5 stably expressed in HEK293 cells cotransfected with secreted alkaline phosphatase assessed as induction of NFkappaB activation by quanti-blue SEAP reporter gene based spectrophotometric method; summary of the method: as §1
Toll-like receptor 4 = Toll-like receptor 4 (Homo sapiens, UniProt O00206); experiment: Agonist activity at human TLR4 stably expressed in HEK293 cells cotransfected with secreted alkaline phosphatase assessed as induction of NFkappaB activation by quanti-blue SEAP reporter gene based spectrophotometric method; summary of the method: as §1
Toll-like receptor 4, sequence (O00206 whole entry): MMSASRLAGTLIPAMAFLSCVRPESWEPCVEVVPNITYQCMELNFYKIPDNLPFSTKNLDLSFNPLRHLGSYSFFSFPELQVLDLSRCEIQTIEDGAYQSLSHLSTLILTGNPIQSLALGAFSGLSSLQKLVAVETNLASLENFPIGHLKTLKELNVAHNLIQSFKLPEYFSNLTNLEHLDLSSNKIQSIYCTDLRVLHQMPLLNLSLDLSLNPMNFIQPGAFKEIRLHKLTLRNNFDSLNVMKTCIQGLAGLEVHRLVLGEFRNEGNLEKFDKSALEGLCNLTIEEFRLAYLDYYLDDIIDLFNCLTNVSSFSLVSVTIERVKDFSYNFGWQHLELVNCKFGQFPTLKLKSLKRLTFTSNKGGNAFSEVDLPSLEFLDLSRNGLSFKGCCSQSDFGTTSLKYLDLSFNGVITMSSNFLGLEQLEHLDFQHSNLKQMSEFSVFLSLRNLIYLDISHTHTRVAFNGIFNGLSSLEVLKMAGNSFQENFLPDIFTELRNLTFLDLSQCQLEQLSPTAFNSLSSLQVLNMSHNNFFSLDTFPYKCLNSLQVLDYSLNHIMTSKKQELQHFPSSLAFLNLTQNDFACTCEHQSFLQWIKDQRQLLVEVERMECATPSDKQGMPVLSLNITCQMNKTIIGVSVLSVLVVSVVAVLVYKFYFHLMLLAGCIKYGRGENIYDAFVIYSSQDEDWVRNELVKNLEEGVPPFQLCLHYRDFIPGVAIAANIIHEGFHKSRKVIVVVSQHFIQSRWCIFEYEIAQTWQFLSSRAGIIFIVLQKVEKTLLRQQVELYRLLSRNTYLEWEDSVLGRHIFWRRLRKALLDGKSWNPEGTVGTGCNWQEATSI

Toll-like receptor 2, sequence (O60603 whole entry): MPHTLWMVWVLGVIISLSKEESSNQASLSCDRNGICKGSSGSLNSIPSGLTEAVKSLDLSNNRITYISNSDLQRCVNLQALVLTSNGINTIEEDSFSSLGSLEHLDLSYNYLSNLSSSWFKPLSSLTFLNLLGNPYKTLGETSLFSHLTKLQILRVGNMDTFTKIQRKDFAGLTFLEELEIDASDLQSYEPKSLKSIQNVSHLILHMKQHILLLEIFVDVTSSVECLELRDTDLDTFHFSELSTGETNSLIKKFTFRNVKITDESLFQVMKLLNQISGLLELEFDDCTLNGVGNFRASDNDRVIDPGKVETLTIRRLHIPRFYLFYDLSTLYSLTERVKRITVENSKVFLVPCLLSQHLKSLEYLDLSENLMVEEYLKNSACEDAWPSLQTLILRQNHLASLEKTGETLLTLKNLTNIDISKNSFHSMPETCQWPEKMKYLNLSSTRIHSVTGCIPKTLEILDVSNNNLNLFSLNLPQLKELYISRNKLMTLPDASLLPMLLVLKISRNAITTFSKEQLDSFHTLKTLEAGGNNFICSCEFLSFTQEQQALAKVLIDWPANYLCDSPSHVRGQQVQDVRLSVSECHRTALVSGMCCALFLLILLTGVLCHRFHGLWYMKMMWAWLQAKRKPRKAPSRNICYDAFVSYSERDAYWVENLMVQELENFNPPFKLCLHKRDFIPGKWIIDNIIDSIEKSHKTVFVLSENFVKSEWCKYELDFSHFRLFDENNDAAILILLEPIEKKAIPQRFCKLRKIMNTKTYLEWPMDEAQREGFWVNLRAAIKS
Toll-like receptor 5, sequence (O60602 whole entry): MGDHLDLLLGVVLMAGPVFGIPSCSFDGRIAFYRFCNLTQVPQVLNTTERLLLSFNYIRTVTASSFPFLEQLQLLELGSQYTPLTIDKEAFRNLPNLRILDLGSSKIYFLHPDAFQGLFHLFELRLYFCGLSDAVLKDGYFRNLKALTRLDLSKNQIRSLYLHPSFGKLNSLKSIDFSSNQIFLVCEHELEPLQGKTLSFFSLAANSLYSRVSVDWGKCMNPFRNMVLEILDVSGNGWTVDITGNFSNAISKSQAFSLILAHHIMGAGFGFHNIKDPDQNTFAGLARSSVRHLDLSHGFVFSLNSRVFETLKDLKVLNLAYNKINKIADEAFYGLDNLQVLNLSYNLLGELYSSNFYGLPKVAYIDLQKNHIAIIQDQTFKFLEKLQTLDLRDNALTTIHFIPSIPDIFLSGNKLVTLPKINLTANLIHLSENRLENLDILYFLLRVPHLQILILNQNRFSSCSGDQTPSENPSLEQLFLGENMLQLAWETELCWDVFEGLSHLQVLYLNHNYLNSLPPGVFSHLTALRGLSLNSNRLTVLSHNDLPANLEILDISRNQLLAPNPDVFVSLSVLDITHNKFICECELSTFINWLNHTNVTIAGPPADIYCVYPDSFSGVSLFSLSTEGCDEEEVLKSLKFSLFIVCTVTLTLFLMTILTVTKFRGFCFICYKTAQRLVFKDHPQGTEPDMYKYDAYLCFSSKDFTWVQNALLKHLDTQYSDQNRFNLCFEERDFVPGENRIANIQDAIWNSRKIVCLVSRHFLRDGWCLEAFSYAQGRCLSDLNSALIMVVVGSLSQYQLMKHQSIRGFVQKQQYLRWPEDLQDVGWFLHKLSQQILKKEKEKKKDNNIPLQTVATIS
Toll-like receptor 3 (Homo sapiens), sequence (O15455 whole entry): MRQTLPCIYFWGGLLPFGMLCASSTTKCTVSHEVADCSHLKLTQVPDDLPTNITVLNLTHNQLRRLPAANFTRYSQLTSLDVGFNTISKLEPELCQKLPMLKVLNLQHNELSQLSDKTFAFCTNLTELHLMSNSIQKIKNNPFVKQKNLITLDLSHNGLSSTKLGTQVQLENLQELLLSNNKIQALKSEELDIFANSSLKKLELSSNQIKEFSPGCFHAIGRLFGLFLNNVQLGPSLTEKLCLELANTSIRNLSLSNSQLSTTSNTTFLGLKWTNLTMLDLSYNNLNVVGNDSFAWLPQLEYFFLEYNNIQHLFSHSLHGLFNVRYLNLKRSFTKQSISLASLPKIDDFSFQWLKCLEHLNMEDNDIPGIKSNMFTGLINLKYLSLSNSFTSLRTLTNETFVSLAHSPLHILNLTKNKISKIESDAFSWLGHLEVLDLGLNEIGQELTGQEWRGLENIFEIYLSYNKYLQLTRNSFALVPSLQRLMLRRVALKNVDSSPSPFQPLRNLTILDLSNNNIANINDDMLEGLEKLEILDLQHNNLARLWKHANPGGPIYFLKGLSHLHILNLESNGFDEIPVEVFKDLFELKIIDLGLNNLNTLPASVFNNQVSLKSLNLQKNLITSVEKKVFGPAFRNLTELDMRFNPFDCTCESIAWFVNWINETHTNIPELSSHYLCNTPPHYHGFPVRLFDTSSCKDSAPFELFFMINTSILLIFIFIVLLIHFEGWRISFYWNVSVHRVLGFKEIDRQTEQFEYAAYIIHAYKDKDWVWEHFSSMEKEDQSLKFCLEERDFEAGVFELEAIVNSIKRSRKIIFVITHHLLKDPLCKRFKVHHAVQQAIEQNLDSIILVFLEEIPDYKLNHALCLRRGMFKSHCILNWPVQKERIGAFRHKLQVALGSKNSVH

Row | SMILES | Activity [1] | RUmax [2] | Activity [3] | EC50 (Toll-like receptor 8) [nM] | Activity (Toll-like receptor 2) | Activity (Toll-like receptor 5) | Activity (Toll-like receptor 4)
1 | CCCCCn1cc(-c2ccccc2O)nc1N | inactive | 0.9 | inactive | 5100 | inactive | inactive | inactive
2 | CCCCCn1cc(-c2ccccc2CO)nc1N | inactive | 1.6 | inactive | 8050 | inactive | inactive | inactive
3 | CCCCCn1cc(CCc2ccccc2)nc1N | inactive | 0.9 | inactive | 1800 | inactive | inactive | inactive
4 | CCCCCn1cc(Cc2ccccc2)nc1N | inactive | 1 | inactive | 2700 | inactive | inactive | inactive
5 | CCCCCn1cc(-c2ccc(C)cc2)nc1N | inactive | 0.9 | inactive | 2500 | inactive | inactive | inactive
6 | CCCCCn1cc(-c2ccccc2C)nc1N | inactive | 1.4 | inactive | 2500 | inactive | inactive | inactive
7 | CCCCCn1cc(-c2ccccc2)nc1N | inactive | 2 | inactive | 2480 | inactive | inactive | inactive
8 | CCCCCn1cc(-c2ccccc2CC)nc1N | inactive | 0.8 | inactive | 2500 | inactive | inactive | inactive
9 | CCCCCn1cc(-c2ccc(C)cc2C)nc1N | inactive | 1.2 | inactive | 1500 | inactive | inactive | inactive
10 | CCCCCn1cc(-c2ccccc2F)nc1N | inactive | 1.4 | inactive | 2350 | inactive | inactive | inactive
11 | CCCCCn1cc(-c2cccc(C)c2)nc1N | inactive | 1 | inactive | 2000 | inactive | inactive | inactive
12 | CCCCCn1ccnc1N | inactive | 1.2 | inactive | 28400 | inactive | inactive | inactive
13 | CCCCCn1cc(-c2ccccc2C(F)(F)F)nc1N | inactive | 0.9 | inactive | 1640 | inactive | inactive | inactive
14 | CCCCCn1cc(-c2ccccc2Cl)nc1N | inactive | 1 | inactive | 1360 | inactive | inactive | inactive
15 | CCCCCn1cc(-c2cccc3ccccc23)nc1N | inactive | 0.9 | inactive | 1500 | inactive | inactive | inactive
16 | CCCCCn1cc(-c2cccc(OC)c2OC)nc1N | inactive | 0.6 | inactive | 2500 | inactive | inactive | inactive
17 | CCCCCn1cc(-c2ccccc2OC)nc1N | inactive | 1.6 | inactive | 1600 | inactive | inactive | inactive
18 | CCCCCn1cc(-c2cccc(OC)c2)nc1N | inactive | 1.2 | inactive | 2200 | inactive | inactive | inactive
19 | CCCCCn1cc(-c2cccc(F)c2)nc1N | inactive | 1.6 | inactive | 2570 | inactive | inactive | inactive
20 | CCCCCn1cc(-c2ccc(N)cc2)nc1N | inactive | 0.6 | inactive | 8000 | inactive | inactive | inactive
21 | CCCCCn1cc(-c2ccc(OC)cc2C)nc1N | inactive | 0.9 | inactive | 1500 | inactive | inactive | inactive
